According to ChEMBL document CHEMBL1138826, “New 1,4-dihydropyridines endowed with NO-donor and calcium channel agonist properties” (J Med Chem, 2004):

Columns and labels:
[1] = species: Rattus norvegicus; assay: Capacity to increase [Ca2+] entry into the vascular smooth muscle was evaluated on rat aorta strips partially depolarized with 10 mM K+ relative to 50 mM KCl in the presence of 1 uM ODQ.; format: functional, Muscle tissue
Summary of the method: (§1)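 Endothelium-denuded rat thoracic aorta strips under 0.7 g tension, precontracted twice with 50 mM KCl. Cumulative contraction curves in 10 mM KCl, in light-protected conditions, with 1 µM ODQ added at least 15 min before the first agonist concentration. EC50 is the mean of 5-7 determinations.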

[2] = species: Rattus norvegicus; assay: Capacity to increase [Ca2+] entry into the vascular smooth muscle was evaluated on rat aorta strips partially depolarized with 10 mM K+ in the presence of 1 uM ODQ.; format: functional; conditions: Muscle tissue; summary of the method: as §1
[3] = species: Rattus norvegicus; assay: Positive inotropic activity on rat papillary muscle electrically stimulated by unipolar square wave pulses in the presence of 1 uM ODQ.; format: functional; conditions: Muscle tissue
Summary of the method: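 Electrically stimulated rat papillary muscle with 1 µM propranolol and 0.1 µM prazosin, plus 1 µM ODQ added at least 15 min before the first dose. Cumulative half-log concentration-response curve, one per tissue, after 90 min equilibration. EC50 is the mean of 5-7 determinations.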

[4] = species: Rattus norvegicus; assay: Capacity to increase [Ca2+] entry into the vascular smooth muscle was evaluated on rat aorta strips partially depolarized with 10 mM K+ relative to 50 mM KCl; format: functional, Muscle tissue
Summary of the method: (§2)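 Thoracic aorta cut helically, endothelium removed, three strips per vessel, 0.7 g tension, isotonic recording. Equilibrated 1 h, then depolarized twice with 50 mM KCl at 60 min intervals. Cumulative contraction curves run in 10 mM KCl, protected from light. EC50 is the mean of 5-7 determinations.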

[5] = species: Rattus norvegicus; assay: Capacity to increase [Ca2+] entry into the vascular smooth muscle was evaluated on rat aorta strips partially depolarized with 10 mM K+; No effect; format: functional, Muscle tissue; summary of the method: as §2
[6] = species: Rattus norvegicus; assay: Positive inotropic activity on rat papillary muscle electrically stimulated by unipolar square wave pulses; format: functional; conditions: Muscle tissue
Summary of the method: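 Electrically driven rat papillary muscle, 90 min equilibration. Cumulative curves in half-log steps, each step after a plateau, in the presence of 1 µM propranolol and 0.1 µM prazosin added 15 min beforehand. One curve per tissue. EC50 is the mean of 5-7 determinations.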

[7] = molecular target: T1, Voltage-gated L-type calcium channel (Rattus norvegicus, UniProt P22002+Q02485+P27732); assay: Agonistic potency, mean percentage of increased Ba2+ currents at -20 mV; Range = 200-240%; format: functional
Summary of the method: (§3)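 Whole-cell patch clamp on cultured rat insulinoma RINm5F cells at 22 °C. External solution (mM): 125 NaCl, 10 BaCl2, 1 MgCl, 10 HEPES pH 7.3, 300 nM TTX. Internal solution CsCl/TEACl/EGTA-based with ATP and GTP. Held at -60 mV, stepped to -20 mV, returned to -40 mV. Compounds at 3 µM by fast superfusion. Result is % increase of L-type Ba2+ current, after subtracting the current insensitive to 3 µM nifedipine; 5-22 cells.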

[8] = species: Rattus norvegicus; assay: Capacity to increase [Ca2+] entry into the vascular smooth muscle was evaluated on rat aorta strips partially depolarized with 10 mM K; format: functional; conditions: Muscle tissue; summary of the method: as §2
[9] = molecular target: T1, Voltage-gated L-type calcium channel; assay: Effect on L-type [Ca2+] channels of rat RIN-m5F insulinoma cells in 10 mM Ba2+, -60 mV holding potential at 3 uM, -20 mV; format: functional; summary of the method: as §3

Row | Compound | Max [1] [%] | EC50 [2] [nM] | EC50 [3] [µM] | Max [4] [%] | EC50 [5] | EC50 [6] [nM] | Agonistic potency [7] [%] | EC50 [8] [nM] | Increase [9] [%]
1 | CO/C(O)=C1/C(C)=NC(C)=C([N+](=O)[O-])C1c1ccccc1OCc1no[n+]([O-])c1C#N (stereo unspecified) | 29 | 210 | 5 | 0 | Not Active | 5200 | < 240 | – | –
2 | COC(=O)C1=C(C)NC(C)=C([N+](=O)[O-])C1c1ccccc1C(F)(F)F (stereo unspecified) | – | – | – | 84 | – | 170 | – | 18 | 320
3 | CO/C(O)=C1/C(C)=NC(C)=C([N+](=O)[O-])C1c1ccccc1OCc1no[n+]([O-])c1C (stereo unspecified) | 83 | 110 | 1.3 | 80 | – | 1200 | < 240 | 100 | –
4 | CO/C(O)=C1/C(C)=NC(C)=C([N+](=O)[O-])C1c1ccccc1OCc1nonc1C#N (stereo unspecified) | – | – | – | 62 | – | 1500 | < 240 | 120 | –
5 | CO/C(O)=C1/C(C)=NC(C)=C([N+](=O)[O-])C1c1ccccc1OCc1nonc1C (stereo unspecified) | – | – | – | 85 | – | 820 | < 240 | 57 | –
